Laboratory results reported in article PMC6463388 (Biochemical Journal, 2019).

How the values were obtained:
[1] = molecular target: T1, AtGCL (WT γ-glutamylcysteine ligase) (Arabidopsis thaliana, UniProt P46309); test: inhibition of GCL activity; format: biochemical; conditions: read-out: GSH
T1 sequence (P46309 74-522): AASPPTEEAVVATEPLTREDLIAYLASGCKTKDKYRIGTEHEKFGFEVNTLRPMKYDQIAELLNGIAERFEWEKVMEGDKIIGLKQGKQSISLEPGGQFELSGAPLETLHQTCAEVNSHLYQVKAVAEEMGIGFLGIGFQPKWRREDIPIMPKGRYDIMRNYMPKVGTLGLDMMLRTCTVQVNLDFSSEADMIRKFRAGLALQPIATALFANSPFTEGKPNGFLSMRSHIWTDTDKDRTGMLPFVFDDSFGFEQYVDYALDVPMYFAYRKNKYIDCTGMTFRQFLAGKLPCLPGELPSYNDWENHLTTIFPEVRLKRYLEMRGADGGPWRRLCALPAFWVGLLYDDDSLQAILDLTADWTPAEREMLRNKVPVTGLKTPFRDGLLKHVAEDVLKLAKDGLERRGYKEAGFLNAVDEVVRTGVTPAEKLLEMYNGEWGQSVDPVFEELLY
Summary of the method: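 Recombinant His-tagged AtGCL from E. coli Rosetta-gami DE3, purified by Ni²⁺ affinity, cleaved with TEV protease, then passed through a second Ni²⁺ step. Pyruvate kinase/lactate dehydrogenase-coupled assay at pH 7.0 (100 mM MOPSO, 150 mM NaCl, 20 mM MgCl₂). […] Reaction started with 50 µg enzyme; A340 monitored.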

purified protein [2] = substrate: N[C@@H](CCC(=O)O)C(=O)O; test: purified protein; format: biochemical, Arabidopsis thaliana; conditions: 20 mM cysteine, 20 mM ATP, 20 mM MgCl2, pH 7.0, oxidized homo-dimer
purified protein [3] = substrate: N[C@@H](CS)C(=O)O; test: purified protein; format: biochemical, Arabidopsis thaliana; conditions: 20 mM ATP, 80 mM glutamate, 20 mM MgCl2, pH 7.0, oxidized homo-dimer

N[C@@H](CCC(=O)N[C@@H](CS)C(=O)NCC(=O)O)C(=O)O [GSH]
activity at 2000 µM [1]: 49 ± 4%

B1: AtGCL (WT γ-glutamylcysteine ligase) (Arabidopsis thaliana) (protein)
chain: T1 sequence (P46309 74-522)
Km (purified protein [2]): 6.64 ± 1.02 mM | Km (purified protein [3]): 0.34 ± 0.12 mM
